From ChEMBL document CHEMBL1149455, “Structure-activity relationship study of 1,4-dihydropyridine derivatives blocking N-type calcium channels” (Bioorg Med Chem Lett, 2006)

How the values were obtained:
[1] = target: Voltage-dependent N-type calcium channel subunit alpha-1B (Homo sapiens, UniProt Q00975); assay: Inhibitory activity against N-type calcium channel by calcium influx into IMR32 cells; assay type: functional, cell-based, IMR-32
[2] = target: Voltage-gated L-type calcium channel (Rattus norvegicus, UniProt P22002+Q02485+P27732); assay: Inhibitory activity against L-type calcium channel in SD rat thoracic aorta by Magnus method; assay type: functional, tissue-based
Method in brief: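 Aortic ring held at 2 g resting tension and equilibrated 1 h. It was then exposed to high-K⁺ solution and then Tyrode's solution, 45 min each, and returned to high-K⁺. After maximal contraction, compound was added cumulatively at 90-min intervals to 10⁻⁹, 10⁻⁸, 10⁻⁷ and 10⁻⁶ M. IC50 was derived from inhibition of the K⁺-induced contraction.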

Rattus norvegicus = assay: Analgesic effect in rat following foot-pad injection of formalin at 30 mg/kg, po; assay type: functional

Voltage-dependent N-type calcium channel subunit alpha-1B, sequence (Q00975 whole entry): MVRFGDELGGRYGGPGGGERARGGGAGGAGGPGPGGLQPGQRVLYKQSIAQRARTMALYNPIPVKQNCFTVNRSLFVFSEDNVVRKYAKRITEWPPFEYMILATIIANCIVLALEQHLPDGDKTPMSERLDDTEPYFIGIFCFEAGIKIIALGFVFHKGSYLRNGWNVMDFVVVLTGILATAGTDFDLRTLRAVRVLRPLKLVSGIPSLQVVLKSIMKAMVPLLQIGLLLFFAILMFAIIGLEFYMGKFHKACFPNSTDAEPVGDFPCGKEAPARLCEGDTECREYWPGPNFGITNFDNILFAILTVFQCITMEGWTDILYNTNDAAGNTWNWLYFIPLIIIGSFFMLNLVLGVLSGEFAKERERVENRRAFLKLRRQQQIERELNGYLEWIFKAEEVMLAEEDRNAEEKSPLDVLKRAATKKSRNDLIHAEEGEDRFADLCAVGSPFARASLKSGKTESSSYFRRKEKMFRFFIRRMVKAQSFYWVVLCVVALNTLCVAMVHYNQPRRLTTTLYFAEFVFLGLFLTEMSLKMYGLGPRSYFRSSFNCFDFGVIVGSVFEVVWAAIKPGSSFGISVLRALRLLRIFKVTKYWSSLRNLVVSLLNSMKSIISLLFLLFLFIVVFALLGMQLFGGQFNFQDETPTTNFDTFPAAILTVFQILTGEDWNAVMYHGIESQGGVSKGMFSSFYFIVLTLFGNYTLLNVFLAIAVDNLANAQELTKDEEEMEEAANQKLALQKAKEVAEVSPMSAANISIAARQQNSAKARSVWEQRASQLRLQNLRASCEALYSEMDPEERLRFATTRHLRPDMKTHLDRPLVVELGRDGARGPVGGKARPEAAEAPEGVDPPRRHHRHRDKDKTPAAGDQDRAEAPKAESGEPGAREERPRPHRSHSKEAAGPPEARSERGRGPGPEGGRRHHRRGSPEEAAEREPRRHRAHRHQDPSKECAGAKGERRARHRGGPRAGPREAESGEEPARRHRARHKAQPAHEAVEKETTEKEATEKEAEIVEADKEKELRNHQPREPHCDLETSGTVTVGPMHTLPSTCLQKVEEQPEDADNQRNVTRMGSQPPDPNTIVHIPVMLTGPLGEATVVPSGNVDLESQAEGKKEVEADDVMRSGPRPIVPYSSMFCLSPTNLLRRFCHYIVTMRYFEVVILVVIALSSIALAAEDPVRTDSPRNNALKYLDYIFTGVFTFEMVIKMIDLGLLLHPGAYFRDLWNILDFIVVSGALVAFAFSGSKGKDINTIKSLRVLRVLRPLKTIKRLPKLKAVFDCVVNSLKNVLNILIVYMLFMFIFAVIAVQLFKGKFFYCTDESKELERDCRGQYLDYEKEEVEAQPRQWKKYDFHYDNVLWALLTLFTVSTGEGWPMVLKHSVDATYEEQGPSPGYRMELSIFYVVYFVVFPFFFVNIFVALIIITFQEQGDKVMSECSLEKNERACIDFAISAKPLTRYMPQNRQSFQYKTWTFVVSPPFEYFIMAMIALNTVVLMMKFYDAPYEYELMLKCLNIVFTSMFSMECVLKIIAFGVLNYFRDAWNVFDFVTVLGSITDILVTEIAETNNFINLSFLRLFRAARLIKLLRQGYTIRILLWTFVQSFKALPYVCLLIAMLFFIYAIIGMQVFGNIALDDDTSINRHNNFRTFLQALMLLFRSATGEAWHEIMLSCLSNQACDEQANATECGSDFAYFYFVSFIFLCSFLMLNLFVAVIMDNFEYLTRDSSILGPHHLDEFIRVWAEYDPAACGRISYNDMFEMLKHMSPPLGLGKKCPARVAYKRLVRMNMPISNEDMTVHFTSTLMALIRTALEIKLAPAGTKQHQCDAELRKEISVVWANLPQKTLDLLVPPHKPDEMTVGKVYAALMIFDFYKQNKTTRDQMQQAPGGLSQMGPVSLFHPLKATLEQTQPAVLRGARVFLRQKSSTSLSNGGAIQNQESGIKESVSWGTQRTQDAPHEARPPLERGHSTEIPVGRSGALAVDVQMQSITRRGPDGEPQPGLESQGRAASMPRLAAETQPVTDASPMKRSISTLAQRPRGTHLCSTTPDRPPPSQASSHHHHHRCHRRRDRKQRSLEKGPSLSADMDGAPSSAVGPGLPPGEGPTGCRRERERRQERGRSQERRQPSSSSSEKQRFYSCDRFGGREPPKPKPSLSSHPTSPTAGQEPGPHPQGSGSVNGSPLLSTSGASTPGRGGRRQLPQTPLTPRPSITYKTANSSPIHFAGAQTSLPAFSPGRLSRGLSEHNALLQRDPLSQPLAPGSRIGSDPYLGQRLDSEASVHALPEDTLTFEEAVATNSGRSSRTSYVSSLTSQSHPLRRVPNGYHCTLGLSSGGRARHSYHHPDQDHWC

Compound	IC50 [1] [nM]	IC50 [2] [nM]	inhibition in vivo at 30 mg/kg (Rattus norvegicus) [%]
CC1=NC(C)=C(C(=O)O)C(c2cccc(Cl)c2)/C1=C(\O)OCCC(c1ccccc1)c1ccccc1 (stereo unspecified)	1100	360	–
CC1=NC(C)=C(C(=O)O)C(c2cccc(F)c2)/C1=C(\O)OC/C=C/c1ccccc1 (stereo unspecified)	1300	20	–
CC1=NC(C)=C(C(=O)O)C(c2cccc(C(=O)O)c2)/C1=C(\O)OC/C=C/c1ccccc1 (stereo unspecified)	37000	> 10000	–
CC1=NC(C)=C(C(=O)O)C(c2cccc(Cl)c2)/C1=C(\O)OC/C(C)=C/c1ccccc1 (stereo unspecified)	680	2.8	–
CC1=C(C(=O)O)C(c2cccc(Cl)c2)C(C(=O)NC/C=C/c2ccccc2)=C(C)N1 (stereo unspecified)	4500	850	–
CC1=NC(C)=C(C(=O)O)C(c2cccc(Cl)c2)/C1=C(\O)OCc1ccc2ccccc2c1 (stereo unspecified)	3900	14	–
CC1=NC(C)=C(C(=O)O)C(c2cccc(Cl)c2)/C1=C(\O)OC/C=C/C1CCCCC1 (stereo unspecified)	830	3.7	–
CC1=NC(C)=C(C(=O)O)C(c2ccccc2)/C1=C(\O)OC/C=C/c1ccccc1 (stereo unspecified)	2000	9	–
CC1=NC(C)=C(C(=O)O)C(c2cccc(Cl)c2)/C1=C(\O)OCC(=O)Nc1ccccc1 (stereo unspecified)	28000	50	–
CC1=NC(C)=C(C(=O)O)C(c2cccc(Br)c2)/C1=C(\O)OC/C=C/c1ccccc1 (stereo unspecified)	790	10	–
CC1=NC(C)=C(C(=O)O)C(c2cccc(Cl)c2)/C1=C(\O)OCC=C(c1ccccc1)c1ccccc1 (stereo unspecified)	3900	200	–
CC1=NC(C)=C(C(=O)O)C(c2ccsc2)/C1=C(\O)OC/C=C/c1ccccc1 (stereo unspecified)	2900	44	–
CC1=NC(C)=C(C(=O)O)C(c2ccc([N+](=O)[O-])cc2)/C1=C(\O)OC/C=C/c1ccccc1 (stereo unspecified)	21000	1600	–
CC1=NC(C)=C(C(=O)O)C(c2cccc(Cl)c2)/C1=C(\O)OC/C=C/c1ccc(Cl)cc1 (stereo unspecified)	1500	5.8	–
CC1=C(C(=O)O)C(c2cccc([N+](=O)[O-])c2)C(C(=O)OC/C=C/c2ccccc2)=C(C)N1 (stereo unspecified)	3500	46	–
COCCOC(=O)C1=C(C)NC(C)=C(C(=O)OC/C=C/c2ccccc2)C1c1cccc([N+](=O)[O-])c1 (stereo unspecified) [CILNIDIPINE]	1600	1.1	46

Further lines, with some results ahead:

IC50 [1] [nM]	IC50 [2] [nM]	Compound	inhibition in vivo at 30 mg/kg (Rattus norvegicus) [%]
1700	13	CC1=NC(C)=C(C(=O)O)C(c2cccc(I)c2)/C1=C(\O)OC/C=C/c1ccccc1 (stereo unspecified)	–
4600	4400	COC(=O)c1cccc(C2C(C(=O)O)=C(C)N=C(C)/C2=C(/O)OC/C=C/c2ccccc2)c1 (stereo unspecified)	–
1800	76	CC1=NC(C)=C(C(=O)O)C(c2cccc(C)c2)/C1=C(\O)OC/C=C/c1ccccc1 (stereo unspecified)	–
6200	320	CC1=NC(C)=C(C(=O)O)C(c2cccc(Cl)c2)/C1=C(\O)OC/C=C/c1ccncc1 (stereo unspecified)	–
890	6.8	CC1=NC(C)=C(C(=O)O)C(c2cccc(Cl)c2)/C1=C(\O)OC/C=C/c1ccc(C)cc1 (stereo unspecified)	–
24000	190	CC1=NC(C)=C(C(=O)O)C(c2cccnc2)/C1=C(\O)OC/C=C/c1ccccc1 (stereo unspecified)	–
37000	31	CC1=NC(C)=C(C(=O)O)C(c2ccccc2[N+](=O)[O-])/C1=C(\O)OC/C=C/c1ccccc1 (stereo unspecified)	–
1700	1800	CC1=C(C(=O)O)C(c2cccc(Cl)c2)C(C(=O)OCCC(c2ccccc2)c2ccccc2)=C(C(F)(F)F)N1 (stereo unspecified)	46
10000	1600	CC1=NC(C)=C(C(=O)O)C(c2cccc(Cl)c2)/C1=C(\O)OCCC(c1ccccn1)c1ccccn1 (stereo unspecified)	–
1000	20	CC1=NC(C)=C(C(=O)O)C(c2cccc(Cl)c2)/C1=C(\O)OC/C=C/c1ccccc1 (stereo unspecified)	–
11000	130	CC1=NC(C)=C(C(=O)O)C(c2ccoc2)/C1=C(\O)OC/C=C/c1ccccc1 (stereo unspecified)	–
